According to ChEMBL document CHEMBL4411273, “Polycyclic maleimide-based derivatives as first dual modulators of neuronal calcium channels and GSK-3β for Alzheimer's disease treatment” (Eur J Med Chem, 2019):
pEC50, pIC50: −log10 of the molar value.

Columns and labels:
Ileum [1] = assay: Inhibition of calcium-induced contraction in K+-depolarized guinea pig ileum at 5 x 10^-5 M relative to control; type: tissue-based; conditions: Cavia porcellus
How it was run: (§1)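 Isolated guinea-pig aortic strips and ileum longitudinal smooth muscle, depolarized with 80 mM K+. Calcium-induced contraction measured with cumulative compound addition. Percent inhibition relative to control. IC50 from log concentration–response curves by Probit analysis, n = 6–7; not calculated when maximum effect was <50%.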

Left cardiac atrium [2] = assay: Negative inotropic activity in guinea pig left atrium assessed as decrease in developed tension at 10^-5 M relative to control; design: scale not given: the % may be the effect or the level left; conditions: 10 µM
Right cardiac atrium [3] = assay: Negative inotropic activity in guinea pig spontaneously beating right atrium assessed as decrease in developed tension at 5 x 10^-5 M; type: ADME, tissue-based, Cavia porcellus; design: scale not given: the % may be the effect or the level left; conditions: 50 µM
How it was run: (§2)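 Isolated spontaneously beating guinea-pig right atrium. Cumulative compound addition from 0.1 to 100 µM. Percent decrease in atrial rate, and in developed tension (n = 7–8), versus control. EC50 from log concentration–response curves by Probit analysis; not calculated when maximum effect was <50%.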

[4] = system: Voltage-gated calcium channel; assay: Inhibition of K+-induced voltage gated calcium channel opening in human SH-SY5Y cells assessed as decrease in Ca2+ level at 10 uM after 10 mins by Fluo-4 dye-based fluorescence assay relative to control; type: cell-based
How it was run: (§3)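 Confluent SH-SY5Y cells (36–72 h after seeding) loaded with Fluo-4, washed with Krebs-HEPES, then incubated 10 min with compound or DMSO. Depolarized by injecting KCl to 70 mM and fluorescence followed for 2 min. Fmax taken after 5% Triton X lysis, Fmin after MnCl2. Ca2+ rise expressed against K+-induced rise without compound; blind testing, at least three independent experiments in triplicate, mean ± SEM. IC50 obtained by sigmoidal regression.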

Left cardiac atrium [5] = assay: Negative inotropic activity in guinea pig left atrium assessed as decrease in developed tension; type: ADME, tissue-based; conditions: Cavia porcellus
Right cardiac atrium [6] = assay: Negative chronotropic activity in guinea pig spontaneously beating right atrium assessed as decrease in atrial rate at 5 x 10^-5 M; type: ADME, tissue-based, Cavia porcellus; design: scale not given: the % may be the effect or the level left; conditions: 50 µM; how it was run: as §2
Aorta [7] = assay: Inhibition of calcium-induced contraction in K+-depolarized guinea pig aortic strips at 5 x 10^-5 M relative to control; type: tissue-based; conditions: Cavia porcellus; how it was run: as §1
Right cardiac atrium [8] = assay: Negative inotropic activity in guinea pig spontaneously beating spontaneously beating right atrium assessed as decrease in developed tension; type: ADME, tissue-based; conditions: Cavia porcellus; how it was run: as §2
Left cardiac atrium [9] = assay: Negative inotropic activity in guinea pig left atrium assessed as decrease in developed tension at 5 x 10^-5 M relative to control; type: ADME, tissue-based, Cavia porcellus; design: scale not given: the % may be the effect or the level left; conditions: 50 µM
How it was run: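 Isolated guinea-pig left atrium driven at 1 Hz. Cumulative compound concentrations from 0.1 to 100 µM. Percent decrease in developed tension versus control, n = 5–6. EC50 from log concentration–response curves by Probit analysis, n = 6–7; not calculated when maximum effect was <50%.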

Ileum [10] = assay: Inhibition of calcium-induced contraction in K+-depolarized guinea pig ileum; type: tissue-based; conditions: Cavia porcellus
Right cardiac atrium [11] = assay: Negative chronotropic activity in guinea pig spontaneously beating right atrium assessed as decrease in atrial rate at 10^-5 M; type: ADME, tissue-based, Cavia porcellus; design: scale not given: the % may be the effect or the level left; conditions: 10 µM; how it was run: as §2
Ileum [12] = assay: Inhibition of calcium-induced contraction in K+-depolarized guinea pig ileum at 10^-5 M relative to control; type: tissue-based; conditions: Cavia porcellus; how it was run: as §1
[13] = Cytotoxicity against human SH-SY5Y cells assessed as cell viability at 10 uM after 48 hrs by MTT assay relative to control; type: cell-based; conditions: read-out: Activity
How it was run: (§4)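 SH-SY5Y cells seeded at 70 000 cells/well, exposed before confluence to compounds in MEM/F12 with 10% FBS for 24 h, then fresh medium with 1% FBS plus compounds for a further 24 h. MTT 1.2 mM for 2 h in dark; formazan dissolved in DMSO, absorbance at 540 nm. Viability expressed as percent of vehicle (DMSO)-treated cells; three independent experiments, mean ± SEM.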

[14] = biological target: Voltage-gated calcium channel; assay: Inhibition of K+-induced voltage gated calcium channel opening in human SH-SY5Y cells assessed as decrease in Ca2+ level after 10 mins by Fluo-4 dye-based fluorescence assay; type: cell-based; how it was run: as §3
[15] = system: Left cardiac atrium (Cavia porcellus); assay: Negative inotropic activity in guinea pig left atrium driven at 1 Hz assessed as decrease in developed tension at 10^-5 M; design: scale not given: the % may be the effect or the level left; conditions: 10 µM
[16] = Cytotoxicity against human SH-SY5Y cells assessed as cell viability at 30 uM after 48 hrs by MTT assay relative to control; type: cell-based; conditions: read-out: Activity; how it was run: as §4
Ileum [17] = assay: Inhibition of calcium-induced contraction in K+-depolarized guinea pig ileum at 10^-6 M relative to control; type: tissue-based; conditions: Cavia porcellus; how it was run: as §1
[18] = biological target: Glycogen synthase kinase-3 beta (Homo sapiens) (UniProt P49841); assay: Inhibition of GSK3beta (unknown origin) assessed as residual activity at 50 uM pre-incubated for 30 mins followed by ULight-GS (Ser641/pSer657) peptide substrate addition and measured after 1 hr by TR-FRET assay relative to control
How it was run: (§5)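 TR-FRET (LANCE Ultra) kinase assay at 22 °C in 50 mM HEPES pH 7.5, 1 mM EGTA, 10 mM MgCl2, 2 mM DTT, 0.01% Tween-20, 3% DMSO. GSK-3β (0.5 nM final) preincubated 30 min with compound; ATP 10 µM and ULight-GS peptide 50 nM (final) added for 1 h. Stopped with 24 mM EDTA plus 2 nM Eu-anti-phospho-GS antibody, 1 h. Read at ex 320 nm, em 615/665 nm. Residual activity relative to DMSO; three separate experiments, mean ± SD.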

Right cardiac atrium [19] = assay: Negative chronotropic activity in guinea pig spontaneously beating right atrium assessed as decrease in atrial rate at 10^-7 M; type: ADME, tissue-based, Cavia porcellus; design: scale not given: the % may be the effect or the level left; conditions: 0.1 µM
Aorta [20] = assay: Inhibition of calcium-induced contraction in K+-depolarized guinea pig aortic strips at 10^-6 M relative to control; conditions: Cavia porcellus, read-out: INH
Ileum [21] = assay: Inhibition of calcium-induced contraction in K+-depolarized guinea pig ileum at […] relative to control; conditions: Cavia porcellus, read-out: INH
[22] = biological target: Glycogen synthase kinase-3 beta (Homo sapiens) (UniProt P49841); assay: Inhibition of GSK3beta (unknown origin) assessed as residual activity at 3.12 uM pre-incubated for 30 mins followed by ULight-GS (Ser641/pSer657) peptide substrate addition and measured after 1 hr by TR-FRET assay relative to control; how it was run: as §5
Right cardiac atrium [23] = assay: Negative chronotropic activity in guinea pig spontaneously beating right atrium assessed as decrease in atrial rate at 10^-6 M; type: ADME, tissue-based, Cavia porcellus; design: scale not given: the % may be the effect or the level left; conditions: 1 µM; how it was run: as §2

Chain of Glycogen synthase kinase-3 beta (Homo sapiens) (P49841 whole entry, looked up): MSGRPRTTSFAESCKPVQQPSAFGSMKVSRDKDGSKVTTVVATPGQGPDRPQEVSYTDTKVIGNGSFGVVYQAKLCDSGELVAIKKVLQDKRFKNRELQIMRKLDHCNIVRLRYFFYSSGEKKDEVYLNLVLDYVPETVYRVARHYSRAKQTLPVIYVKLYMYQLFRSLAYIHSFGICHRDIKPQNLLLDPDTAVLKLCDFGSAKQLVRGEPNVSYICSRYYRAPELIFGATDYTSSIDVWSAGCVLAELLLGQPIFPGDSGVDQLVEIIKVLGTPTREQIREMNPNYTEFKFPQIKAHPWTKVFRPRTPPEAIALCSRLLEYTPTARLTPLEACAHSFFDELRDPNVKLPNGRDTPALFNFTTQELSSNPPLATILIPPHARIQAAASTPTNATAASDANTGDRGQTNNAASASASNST

Compound	inhibition at 50 µM (Ileum [1]) [%]	Activity (Left cardiac atrium [2]) [%]	Activity (Right cardiac atrium [3]) [%]	inhibition (INH) [4] [%]	pEC50 (Left cardiac atrium [5])	inhibition at 50 µM (Aorta [7]) [%]	pEC50 (Right cardiac atrium [8])	Activity (Left cardiac atrium [9]) [%]	pEC50 (Ileum [10])	Activity (Right cardiac atrium [11]) [%]	viability at 48 h, 10 µM [13] [%]	pIC50 [14]	Activity [15] [%]	viability at 48 h, 30 µM [16] [%]	also measured
CC(=O)Nc1cccc2c1C1c3ccccc3C2C2C(=O)NC(=O)C12 (stereo unspecified)	12	65	34	0	6.49	6									Activity (Right cardiac atrium [6]): 8%
Nc1cccc2c1C1c3ccccc3C2C2C(=O)NC(=O)C12 (stereo unspecified)	97		92	11	5.72	8	5.73	82	4.83	42					
CC(=O)Nc1ccc2c(c1)C1c3ccccc3C2C2C(=O)NC(=O)C12 (stereo unspecified)			93	8	5.44	10	5.66	79	5.60						inhibition at 10 µM (Ileum [12]): 67%; Activity (Right cardiac atrium [6]): 37%
O=C1NC(=O)C2C3c4ccccc4C(c4cccc(Cl)c43)C12 (stereo unspecified)		93		37	6.06	9	5.97		5.93	37	92	4.96	94	93	inhibition at 10 µM (Ileum [12]): 90%
O=C1NC(=O)C2C1C1(Cl)c3ccccc3C2(Cl)c2ccccc21 (stereo unspecified)			97	38	6.66	7	6.33	97	6.31		95	4.82		92	inhibition at 1 µM (Ileum [17]): 68%; Activity [18]: 48%
O=C1NC(=O)C2C3c4ccccc4C(c4ccc(Cl)cc43)C12 (stereo unspecified)		80		39	6.37	21	5.61		5.48	47	91	4.82	87	97	inhibition at 1 µM (Ileum [17]): 90%
CC(=O)c1ccc2c(c1)C1c3ccccc3C2C2C(=O)NC(=O)C12 (stereo unspecified)	85			20		18		11	6.11	33			4		
COC(=O)C1=C(C)NC(C)=C(C(=O)OC)C1c1ccccc1[N+](=O)[O-] [NIFEDIPINE]									8.82						Activity (Right cardiac atrium [19]): 85%; Activity (Left cardiac atrium [2]; Left cardiac atrium): 97%; inhibition at 1 µM (Aorta [20]): 82%; inhibition at 0.005 µM (Ileum [21]): 70%
COCCOC(=O)C1=C(C)NC(C)=C(C(=O)OC(C)C)C1c1cccc([N+](=O)[O-])c1 (stereo unspecified) [NIMODIPINE]				25								4.85			
CCCCCCCNC(=O)C12c3ccccc3C(c3ccccc31)C1C(=O)NC(=O)C12 (stereo unspecified)	94	76		56	5.72	6	6.29		5.44	45	85	5.05	85	87	Activity [22]: 55%; Activity [18]: 10%
O=C1NC(=O)C2C1C1c3ccccc3C2(/C=N/Cc2ccccc2)c2ccccc21 (stereo unspecified)	85		85	4	6.07		5.54	75	4.92						Activity [18]: 51%; Activity (Right cardiac atrium [6]): 26%
Nc1ccc2c(c1)C1c3ccccc3C2C2C(=O)NC(=O)C12 (stereo unspecified)			79	6	5.83		5.66	74	5.90						inhibition at 10 µM (Ileum [12]): 90%; Activity (Right cardiac atrium [23]): 15%
